# Assay outcomes from PubChem BioAssay.
# Diaphorase inh = diaphorase inhibitors and chemical oxidizers, primary screen, counter-screen for diaphorase-coupled primary assays, biochemical, uHTS, resorufin fluorescence; diaphorase resazurin-to-resorufin fluorescence, NADH, 16 min; bacterial (C. kluyveri) enzyme, not human; 0.69% of 190,000 active; AID 1217, 2008; inhibition, % at 20 µM;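 active means primary screen inhibition at 20 µM above a set limit, cut at about 50% in these data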;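 further: plate controls were DMSO with full reaction for no effect and wells lacking NADH for full effect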
#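 Assay system: diaphorase enzyme from Clostridium kluyveri. Quantity: enzyme working solution with 0.14 U/mL diaphorase. Schedule: reaction incubation of 16 min at room temperature. Technique: resorufin fluorescence, excitation 544 nm, emission 590 nm. Controls: No-NADH positive control and DMSO neutral control.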
# G6PDH CS = L. mesenteroides G6PDH inhibitors, counter-screen for G6PDH-coupled screening assays, biochemical, Leuconostoc mesenteroides enzyme; glucose-6-phosphate dehydrogenase [Leuconostoc mesenteroides]; AID 1020, 2008; 0.12% of 200,000 active; inhibition, % at 5 µM; Purified L. mesenteroides G6PDH, diaphorase/resazurin coupled fluorescence, 45 min
# WT yeast gro inh = growth inhibition of WT strain, primary screen, mitochondrial fusion inhibitor project, WT and mutant strains, chemical genetic. 2.1% of 190,000 active. inhibition, % at 10 µM. AID 1362, 2008. mitochondrial fusion phenotypic screen; in the data active means inhibition above about 58%; tested in S. cerevisiae
# Diaphorase act = compounds boosting diaphorase resazurin reduction – biochemical, uHTS, resorufin fluorescence, counter-screen for diaphorase-coupled primary assays, primary screen. 0.005% of 190,000 active. activation factor at 20 µM. Diaphorase/resazurin coupled assay, 16 min; hits give high values; 1 = vehicle wells, 0 = NADH-free wells;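 active means diaphorase activity raised at least twofold by the compound at 20 µM; inactive means activation factor below 2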
#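 Material: Purified diaphorase enzyme from Clostridium kluyveri | Buffer or medium: 50 mM HEPES pH 7.4 with 4.542 mM MgCl2, 0.005% Tween 20 | Times: 16 min enzyme reaction, ambient temperature | Signal: Red resorufin fluorescence at 544/590 nm excitation/emission | Measure: Increased resorufin signal from activators or reducing compounds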
# Lmaj promast = Leishmania major promastigote growth inhibition, primary screen; Leishmania major promastigotes, resazurin fluorescence viability; inhibition, % at 10 µM; AID 1063, 2008; 9% of 200,000 active;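 further: promastigotes grown with compound for 44 hours at 28 °C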
# * marks the source's active call; other numbers are inactive results; . = not tested or not shown. An excerpt weighted towards active compounds, which were near 11% of everything screened. Unless noted, no stated cut-off is given here; in the data, active means inhibition above about 50%; inactive means the rest.
SMILES,Diaphorase inh,G6PDH CS,WT yeast gro inh,Diaphorase act,Lmaj promast
Cc1ccc(C(c2c(C)[nH][nH]c2=O)c2c(C)[nH][nH]c2=O)cc1[N+](=O)[O-],0,10,7,1,58*
CCCNCc1cc(Br)ccc1OCC(=O)NCCc1ccccc1,10,1,19,0.9,52*
COc1ccccc1C(=O)NNC(=S)NC(=O)c1cc(OC)c(OC)c(OC)c1,-1,4,13,1,-6
O=C(Cn1c(=O)oc2cc(S(=O)(=O)N3CCOCC3)ccc21)N1CCc2ccccc2C1,12,1,-7,0.9,-3
Cc1ccc(-c2onc3ccc(C4(C)OCCO4)cc23)cc1,18,9,19,0.8,2
CS(=O)(=O)N(CC(=O)NCC1CCCO1)c1cccc([N+](=O)[O-])c1 (centres undefined),11,8,18,0.9,5
COc1ccc2cc3cc(C(=O)NCCN4CCN(Cc5ccccc5)CC4)oc3nc2c1,-11,6,-8,1.1,95*
CCCNC(=S)Nc1ccc2nc(-c3ccccn3)c(-c3ccccn3)nc2c1,52*,49,72*,0.5,-2
CCOC(=O)NC(NC(=S)Nc1ccc(OCC)cc1)C(Cl)(Cl)Cl (centres undefined),7,0,-4,0.9,-4
CCn1cc(C(=O)O)c(=O)c2cc(F)c(N3CCN(S(=O)(=O)c4ccc(NC(=O)OC)cc4)CC3)cc21,5,-34,-2,1,-6
N#CCCN/N=C(/Cc1nc2ccccc2[nH]1)c1ccc(Cl)cc1,7,0,15,0.9,33
O=C(CN(C(=O)CSc1nnc(COc2ccccc2)o1)c1ccc(F)cc1)NC1CCCCC1,20,-12,30,0.8,52*
CC(=O)c1ccc(NC(=O)C(=O)c2cn(CC(=O)N3CCCCC3)c3ccccc23)cc1,-1,-19,3,1,-1
Nc1nnc(SCC(=O)NC23CC4CC(CC(C4)C2)C3)s1,6,1,-3,0.9,-5
S=c1[nH]nc(-c2ccccc2)n1/N=C/c1ccc(-c2ccccc2Cl)o1,16,-16,58*,0.8,10
CCN1CCCC1Cn1cnc2c([nH]c3ccc(C)cc32)c1=O (centres undefined),5,4,-12,0.9,52*
CCOc1ccc(-c2n[nH]c(C)c2Oc2ccccc2OC)c(O)c1,15,8,-6,0.8,11
COc1cc([N+](=O)[O-])cc(/C=N/NC(=O)CC#N)c1O,51*,21,9,0.5,-5
O=C(c1ccccc1)c1c[nH]c(C(=O)NNc2ccccc2)c1,8,1,54,0.9,89*
O=C(NCc1ccco1)c1ccc(S(=O)(=O)N2CCCc3ccccc32)cc1,17,5,5,0.8,64*
CCNC(=O)NC1(C(=O)Nc2ccc3c(c2)OCCO3)CCCCC1,-13,4,4,1.1,-2
COc1cc(/C=C/C(=O)c2ccc(C)c([N+](=O)[O-])c2)cc(OC)c1O,25,-10,-11,0.8,79*
O=C(Cn1c(=O)oc2cc(S(=O)(=O)N3CCCC3)ccc21)N1CCN(c2ccccn2)CC1,6,-24,-2,0.9,100*
Cc1ccc(NC(=O)Nc2cccc([N+](=O)[O-])c2)cc1F,7,-4,38,0.9,53*
CN(CCNC(=O)c1cc2c(=O)n(C)c3ccccc3c2n1C)Cc1ccccc1,-14,4,16,1.1,69*
SMILES,Diaphorase inh,G6PDH CS,WT yeast gro inh,Diaphorase act,Lmaj promast
Cc1nn(-c2ccccc2)c(N2CCCC2)c1/C=N/NC(=S)Nc1ccccc1F,2,8,37,1,10
CN(C)c1ccc(C(C(=O)NC(C)(C)C)N(C(=O)c2csnn2)C2CC2)cc1 (centres undefined),4,14,8,1,53*
Cn1c(-c2c(N)n(CCCc3ccccc3)c3nc4ccccc4nc23)nc2ccccc21,15,9,49,0.9,98*
O=C(c1ccccc1)N(Cc1cccs1)C1CCS(=O)(=O)C1 (centres undefined),15,5,0,0.9,-2
Cc1cccc2sc(N(CCCN(C)C)C(=O)CN3C(=O)c4ccccc4C3=O)nc12,10,6,38,0.9,5
CCOC(=O)CN1CCc2c(C)nc3c(-c4ccc(OC)c(OC)c4)cnn3c21,17,-20,-22,0.8,4
C/C(=N\NC(=O)CNc1ccccc1)c1ccccc1,18,12,-1,0.8,-3
Cc1ccccc1-n1nc(CSc2nc3ccccc3[nH]2)c(-c2ccccc2)c1N,18,4,35,0.8,19
CCOc1ccc(-c2c(=O)n(OCc3ccccc3Br)c3ccccc3[n+]2[O-])c(OCC)c1,18,-2,12,0.8,-10
Cc1ccc(Cn2ncc3c(N4CCN(c5ccccc5C)CC4)ncnc32)cc1,14,-36,65*,0.9,22
COc1ccc(OC)c(/C=N/NC(=O)Cc2nc3ccccc3[nH]2)c1,-3,12,11,1,0
CCN(CC)CCn1c(=N)n(CC(O)COc2cccc(C)c2)c2ccccc21 (centres undefined),2,11,8,1,100*
O=C1CCCC2=C1C(c1ccc(Cl)cc1)n1c(s/c(=C\c3ccc4ccncc4c3)c1=O)=N2 (centres undefined),10,-18,42,0.9,98*
COc1cccc(CN(Cc2cccnc2)S(=O)(=O)c2ccc(-n3cnnn3)c(C)c2)c1,4,5,-23,1,100*
Cc1ccc(C(NC(=O)NCCCN2CCOCC2)=C(Cl)Cl)cc1F,19,2,.,0.8,81*
COCc1cc(C)n(CC(=O)Nc2cc(C)cc(C)c2)c(=O)c1C#N,15,15,-9,0.8,-5
O=[N+]([O-])c1ccccc1CNC1CCCCCC1,20,13,5,0.8,83*
CN(C)c1ccc(NC(=O)CCCc2ccccc2)cc1,10,-5,-2,0.9,76*
O=C(NC(=S)Nc1ccccc1N1CCCC1)c1cccc(F)c1,-6,2,21,1.1,14
CC1=C(C)CC(C(=O)Nc2cccc([N+](=O)[O-])c2)C(C(=O)O)C1 (centres undefined),14,2,-28,0.9,67*
COc1ccc(NC(=O)c2cccc(S(=O)(=O)N(C)c3ccccc3)c2)cn1,13,13,11,0.9,72*
CCOc1cc(/C=C2/SC(=S)N(C)C2=O)ccc1Oc1ccc([N+](=O)[O-])cc1[N+](=O)[O-],10,-4,-6,0.9,63*
Cc1ccc(C)c(C(=O)CSc2nnc(C)s2)c1,13,16,-8,0.9,-1
O=C1C(Nc2ccccc2)=C(N2CCCCC2)C(=O)c2ccccc21,23,57*,6,0.8,97*
Cc1ccc(/C=C/C(=O)c2cc(Br)ccc2OC(=O)c2ccco2)cc1,15,-5,4,0.9,87*
CC(=O)CC(c1ccc([N+](=O)[O-])cc1)c1c(O)c2ccccc2oc1=O (centres undefined),7,6,-6,0.9,1
